Reference: PMC13435124 (The FASEB Journal, 2026)
Where a name gives a salt, the structure may show the parent alone.

System: Nrf2 activation in KeratinoSens cells
Assay: KeratinoSens reporter gene assay
Format: cell-based
Details: 6 h
Method in brief: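 KeratinoSens ARE-luciferase cells (passage ≤22) plated at 1.0 × 10^4 per well in triplicate; after 24 h switched to DMEM with 1% FBS, no geneticin. Wortmannin 500 nM added 1 h before test compound at 250 μM; DMF 50 μM as positive control; DMSO ≤0.1%. After 6 h, Alamar Blue (4 h, 37°C), then luciferase read as fold over DMSO. Three independent experiments in triplicate.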

| SMILES | Nrf2 activation (luciferase induction) (Iso 250 μM, DMF 50 μM) | effect on Iso-induced Nrf2 activation (Wortmannin 500 nM added 1 h before Iso 250 μM) |
| --- | --- | --- |
| COC(=O)/C=C/C(=O)OC [DMF, Dimethyl fumarate] | induced Nrf2 activation | – |
| COC[C@H]1OC(=O)c2coc3c2[C@@]1(C)C1=C(C3=O)[C@@H]2CCC(=O)[C@@]2(C)C[C@H]1OC(C)=O [Wortmannin] | – | partially inhibited |
